Casp6 inh: caspase-6 (human) enzyme inhibition | purified caspase-6, Z-VEID-R110 cleavage fluorescence | inhibition, % at 12.5 µM | 0.53% of 350,000 active;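 active = mean inhibition across replicates at least about 35%, with every replicate also reaching that limit, limit read from the data; inconclusive = only one of the two criteria met; inactive = neither criterion met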;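 note: 0% = median of neutral control wells and 100% = no fluorescence left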
Target sequence (P55212 24-179 limits assumed): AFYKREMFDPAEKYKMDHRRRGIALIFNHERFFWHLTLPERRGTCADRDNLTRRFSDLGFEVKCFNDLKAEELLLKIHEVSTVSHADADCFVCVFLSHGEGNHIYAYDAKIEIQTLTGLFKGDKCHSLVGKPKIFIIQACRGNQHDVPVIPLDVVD
Target sequence (P55212 194-293 limits assumed): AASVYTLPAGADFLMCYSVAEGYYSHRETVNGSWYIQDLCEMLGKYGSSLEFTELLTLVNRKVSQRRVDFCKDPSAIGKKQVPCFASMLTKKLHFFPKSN
DENV2 CPE: protects cells from dengue virus 2 cytopathic effect; AID 651640; DENV2-infected cells, cytopathic effect rescue, plate reader; CPE inhibition, % at 9.99 µM; 1.7% of 350,000 active; in the data active = CPE inhibition above about 20%, passing the limit was not always enough; inconclusive = no clear call, values can overlap the other calls; tested in BHK-21 cells;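 note: 0% = median of neutral control wells and 100% = median of positive control wells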
FN deposit inh: fibronectin deposition inhibition; inhibition, % at 12.6 µM; AID 743247; 0.086% of 350,000 active; AH1F fibroblasts, Alexa488-fibronectin deposition fluorescence, overnight;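 active = mean inhibition across replicates of 30% or more, regardless of how many single replicates reach that level; inconclusive = mean under 30% yet at least half of replicates reach 30%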;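 note: positive control wells lacked labelled fibronectin entirely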
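Test system: AH1F fibroblast monolayer depositing Alexa488-labelled fibronectin into matrix. Input: 10000 cells per well. Technique: fluorescence, ex 485 nm, em 525 nm. Buffer or medium: DMEM plus 2% serum, read in PBS. Timing: 1 h cell adhesion before compound, then overnight fibronectin incubation. Compound: single dose, pinned. Read-out basis: inhibition from reduced deposited-fibronectin fluorescence.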
CaV13 FRET inh: Primary screen for inhibitors of IQ motif and Ca2+-dependent inactivation inhibitor domain binding in CACNA1D, Förster resonance energy transfer in living cells, …; HEK cells, CFP/YFP FRET ICDI-IQ, plate reader, 10 min; percent FRET-ratio fall versus neutral wells; inhibition, % at 12.3 µM; 0.098% of 340,000 active; AID 743397;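 active = mean replicate inhibition of at least 30% and at least 1% of replicates passing that level; inconclusive = only one of the two criteria is met; inactive = neither criterion is met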;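 note: 0% = median of the neutral control wells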
XiGFP reactiv: activators of X-chromosome reactivation in mouse fibroblasts; XiGFP mouse fibroblasts, % GFP-positive cells imaging, 3 d; cells co-treated with 5-aza-dC sensitizer; scaled so ellipticine positive control = 100%; 0.055% of 360,000 active; activation, % at 7.58 µM;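 active = mean normalized replicate activation at least 10% and every replicate at or above 10%; inconclusive = only one of the two criteria met; inactive = mean below 10% and not all replicates reach 10%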;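 note: 0% = median of on-plate neutral control wells and 100% = ellipticine 6 µM median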
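material = 68-5-11 XiGFP fibroblast line | medium = DMEM plus 5-aza-dC sensitizer | schedule = 3 days compound exposure | benchmarks = positive control ellipticine, 6 µM final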
The depositor's hits bear a star; ? = inconclusive; . = no result shown; ! = not active in a repeat. Compounds with a hit are over-represented: about 2% of the library has one in this group of screens.

SMILES	Casp6 inh	DENV2 CPE	FN deposit inh	CaV13 FRET inh	XiGFP reactiv
Cc1ccc(S(=O)(=O)N(C)C[C@@H]2Oc3ccc(NS(=O)(=O)c4ccc(F)cc4)cc3C(=O)N([C@@H](C)CO)C[C@@H]2C)cc1	.	5.4	.	.	-1.3
C[C@H](CO)N1C[C@H](C)[C@@H](CN(C)C(=O)Cc2cccnc2)Oc2ncc(C3=CCCCC3)cc2C1=O	3.9	4.6	3.1	.	-1.0
CCCCCCN1C[C@H](O)[C@@H](n2cc(-c3ccc(F)cc3)nn2)C[C@@H]1c1ccc(C)cc1	3.3	3.3	-3.6	-3.3	-0.1
N#C[C@@H]1[C@@H](c2ccccc2C2=CCCCC2)[C@H](CO)N1C(=O)NC1CCCC1	-0.1	73.3*	-5.1	.	0.1
COc1cccc(S(=O)(=O)Nc2ccc3c(c2)[C@@H]2C[C@@H](CC(=O)NCCc4ccccc4)O[C@@H](CO)[C@@H]2O3)c1	-1.1	1.7	.	.	0.0
COc1ccc(NC(=O)Nc2ccc3c(c2)OC[C@@H](C)NC[C@H](C)[C@H](OC)CN(C)C3=O)cc1	2.5	22.2*	-2.0	.	0.1
C=CCC[C@H](Cc1ccc(F)cc1)C(=O)OC[C@H](Cc1c[nH]c2ccccc12)NC(=O)[C@@H](CC=C)CC(=O)N[C@@H](CO)Cc1ccccc1	-6.1	7.1	31.5*	-3.8	1.6
CC1(C)CC(=O)C2=C(C1)NC(=O)NC2c1ccc(Cl)cc1 (stereo not drawn)	-1.0	22.6*	-0.4	-5.8	0.1
COc1ccc(S(=O)(=O)Nc2cccc3c2O[C@H](CN(C)Cc2ccc(Cl)c(Cl)c2)[C@H](C)CN([C@@H](C)CO)C3=O)cc1	.	.	1.8	.	0.0
CCOc1cc(/C=C2\C(=O)NN(c3ccccc3)C2=O)cc([N+](=O)[O-])c1O	37.0*	.	5.6	-4.2	0.1
O=[N+]([O-])c1cccc(NC(=S)N2CCc3ccccc32)c1	1.4	69.5*	-1.0	-2.8	0.2
OCc1cn(-c2ccccc2)nc1-c1ccc(Br)cc1	4.6	48.5*	2.7	-2.6	0.0
CC(C)NC(=O)Nc1ccc2c(c1)C(=O)N(C)[C@@H]1CC[C@H](CC(=O)NC3CCCCC3)O[C@H]1CO2	.	4.8	-10.6	.	0.4
C[C@H]1CN([C@@H](C)CO)C(=O)c2cccc(NS(=O)(=O)c3cn(C)cn3)c2O[C@@H]1CN(C)C(=O)Nc1ccc2c(c1)OCO2	-1.8	?	.	.	0.1
CC(C)NC(=O)Nc1ccc2c(c1)C(=O)N([C@@H](C)CO)C[C@@H](C)[C@H](CN(C)C(=O)Nc1ccc3c(c1)OCO3)O2	-3.3	28.2*	.	.	0.3
COc1ccc(CN(C)C[C@H]2Oc3ccc(NS(=O)(=O)c4c(C)noc4C)cc3C(=O)N([C@H](C)CO)C[C@H]2C)cc1	-5.4	28.7*	.	.	0.1
CC(C(=O)N(C)C1CCS(=O)(=O)C1)N1C(=O)/C(=C/c2ccco2)SC1=S (stereo not drawn)	45.1*	-6.0	-8.0	-5.2	0.0
O=C(Cn1cnc2c(NCc3ccccc3)ncnc21)NCC1CCCO1 (stereo not drawn)	-2.6	74.6*	-1.2	-6.1	-0.1
O=C(NC[C@H]1CC[C@H]2[C@H](CN2C(=O)C2CC2)O1)c1cnccn1	-2.3	9.1	.	.	.
Cc1ccc(S(=O)(=O)Nc2ccc3c(c2)C(=O)N([C@@H](C)CO)C[C@H](C)[C@@H](CN(C)S(C)(=O)=O)OCCCC[C@H](C)O3)cc1	-2.1	29.3*	-0.4	.	0.1
O=C(C[C@@H]1C=C[C@H](NC(=O)C2CCC2)[C@@H](CO)O1)NCCCN1CCOCC1	-6.9	-1.5	2.8	.	0.1
O=C(C[C@H]1CC[C@H]2[C@@H](COC[C@H](O)CN2C(=O)Nc2cc(Cl)cc(Cl)c2)O1)N1CCCCC1	-2.6	-9.1	-16.9	.	0.1
O=C(O)c1cccc2cc(-c3ccccc3)oc(=O)c12	2.1	2.5	-4.1	-19.8	0.0
COc1ccc(CN(CCNC(=O)CCCCC(=O)NCCN(Cc2ccc(OC)cc2)C(C)C)C(C)C)cc1	-0.8	30.2*	-0.5	-5.7	0.2
CSCCC(c1nnnn1-c1c(C)cccc1C)N1CCN(C/C=C/c2ccccc2)CC1 (stereo not drawn)	-2.2	3.7	.	-5.3	0.3
SMILES	Casp6 inh	DENV2 CPE	FN deposit inh	CaV13 FRET inh	XiGFP reactiv
C[C@H](CO)N1C[C@H](C)[C@H](CN(C)C(=O)c2ccccn2)Oc2ncc(Br)cc2C1=O	3.9	73.2*!	13.1	-8.4	0.1
O=C(N/N=C/c1cccnc1)c1cc(O)c(O)c(O)c1	41.1*	-1.0	1.6	-3.9	0.0
COc1ccc(C(=O)c2[nH]c(N)c(C(=O)NCCc3c[nH]c4ccccc34)c2-c2c(F)cccc2Cl)cc1	-4.0	66.8*	3.1	-11.8	0.4
C[C@@H]1CN([C@@H](C)CO)C(=O)c2cc(NS(=O)(=O)c3ccc(F)cc3)ccc2O[C@H]1CN(C)C	2.8	14.1	-7.4	.	0.1
CC(CCc1ccc(O)cc1)NC(c1ccccc1)c1ccc(Cl)cc1 (stereo not drawn)	-0.3	55.4*	-2.6	-10.7	0.2
O=C(NCC[C@@H]1CC[C@H](NS(=O)(=O)Cc2ccccc2)[C@H](CO)O1)C1CC1	1.9	0.9	-7.7	.	-0.2
C[C@@H]1CN([C@@H](C)CO)C(=O)c2cc(NS(=O)(=O)c3cccs3)ccc2O[C@@H](C)CCCCO[C@@H]1CN(C)C(=O)CCCN(C)C	-3.1	46.4*	.	.	0.2
Cc1csc2c(=O)sc(NC(=O)c3ccco3)nc12	5.4	-1.0	-17.7	-2.1	0.1
CCCNC(=O)N1CC2(C1)[C@@H](c1ccccc1)[C@H](CO)N2C(=O)C1CC1	0.5	11.2	.	.	0.0
O=c1cc(-c2c(O)c3ccccc3n(Cc3ccccc3)c2=O)[nH][nH]1	55.6*	2.3	2.4	-1.2	0.1
CCO[C@H]1OC(C(=O)Nc2ccccc2)=C[C@@H](c2coc3ccccc3c2=O)[C@@H]1CCCO	3.5	23.3*!	0.3	-10.4	0.1
CCCCCCN1C[C@@H](O)[C@H](n2cc(-c3ccc(F)cc3)nn2)C[C@@H]1c1ccc(C)cc1	-0.9	71.7*	-8.9	-9.5	0.1
CC(C)C#Cc1ccc2c(c1)O[C@H](CN(C)CC1CCOCC1)[C@H](C)CN([C@@H](C)CO)S2(=O)=O	-4.9	-5.2	2.3	.	0.6
CS(=O)(=O)N1N=C(c2ccco2)CC1c1ccccc1 (stereo not drawn)	2.2	3.5	0.7	-2.7	0.1
C[C@H](CO)N1C[C@H](C)[C@H](CN(C)C(=O)c2ccccc2F)Oc2ncc(C#Cc3ccc(F)cc3)cc2C1=O	-0.7	-5.7	.	.	-0.6
C[C@@H]1CN([C@H](C)CO)C(=O)c2cc(C#CCN(C)C)cnc2O[C@@H]1CN(C)Cc1cccc(C(=O)O)c1	.	.	.	.	0.5
C[C@@H]1CN([C@@H](C)CO)C(=O)c2cc(NC(=O)CCC(F)(F)F)ccc2O[C@@H]1CN(C)C(=O)Nc1ccc2c(c1)OCO2	-2.1	31.2*	.	.	-0.4
CC(C)N(C[C@@H]1[C@H](c2ccccc2)[C@@H](CO)N1S(C)(=O)=O)C(=O)CN(C)C	-1.2	54.5*	-4.3	.	0.5
CC1CCCC(NC(=O)COC(=O)c2ccccc2Sc2ccccc2C#N)C1C (stereo not drawn)	-4.6	56.9*	7.4	-4.7	-0.1
C[C@@H]1CN([C@@H](C)CO)C(=O)c2cc(NS(=O)(=O)c3ccc(F)cc3)ccc2O[C@H]1CN(C)C(=O)NC1CCCCC1	-2.1	34.6*	0.7	.	-0.1

Source: PubChem BioAssay
